# Tests used:
# [1] = In vivo metabolic stability, mouse blood 5 min pi, without or with PA; parameters: species or system Swiss albino mice; settings: peripheral mouse blood, HPLC; for Intact radiopeptide, 5 min pi (+ phosphoramidon): PA coinjected, n=2; for Intact radiopeptide, 5 min pi: radioligand alone, n=3
# Summary of the method: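 Healthy male Swiss albino mice (30 ± 5 g) were injected with the 177Lu-labelled test peptide alone (n = 3) or with coinjected phosphoramidon (n = 2). Blood was collected at 5 min pi and analysed by HPLC radiochromatography for the percentage of intact radioligand.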
# PC-3 xenografts [2] = assay: Influence of PA coinjection on biodistribution; format: in vivo, BALB/c nu/nu mice; settings: 1 hr pi
# PC-3 xenografts [3] = assay: Influence of injected peptide dose on biodistribution; format: in vivo, BALB/c nu/nu mice; settings: 750 pmol in comparison to 50 pmol, 1 hr pi
# Summary of the method: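 PC-3-xenografted BALB/c nu/nu mice (17 ± 2 g; tumours 0.19 ± 0.06 g) were injected with 80 kBq of the 177Lu-labelled test peptide at a total peptide dose of 50, 100, 250, 500 or 750 pmol/animal, with phosphoramidon coinjection. Tumour and organ uptake were measured at 1 hr pi; tumour slices were also examined by ex vivo autoradiography.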
# PC-3 xenografts [4] = assay: Biodistribution over time; format: in vivo, BALB/c nu/nu mice; settings: 24 hr pi vs peak at 1 hr pi, 100 pmol
# Summary of the method: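 PC-3-xenografted BALB/c nu/nu mice received the 177Lu-labelled test peptide (80 kBq, 100 pmol/animal, 100 μl) with coinjected NEP inhibitor phosphoramidon. Animals were euthanized at 0.5, 1, 2, 4, 24, 48 and 90 hr pi, and tumour and organ activity uptake were measured.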
# PC-3 xenografts [5] = assay: Dosimetry estimates; parameters: species or system BALB/c nu/nu mice; settings: per 60 MBq treatment cycle (200 pmol)
# Summary of the method: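 Organ absorbed doses were estimated for a 100 pmol injection of the 177Lu-labelled test peptide. The estimate used time-course biodistribution data from PC-3-xenografted nude mice and a MOBY-phantom dosimetry model. Other peptide masses were scaled by the ratio of 1 hr uptake at 50–250 pmol to the 100 pmol 1 hr uptake; uptake versus mass was fitted with exponential curves. Doses were expressed per 60 MBq cycle.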
# PC-3 xenografts [6] = assay: Experimental in vivo therapy; parameters: species or system BALB/c nu/nu mice
smiles,measurement,setting,value
"CC(C)C[C@H](NC(=O)C[C@H](O)[C@H](CC(C)C)NC(=O)[C@H](Cc1c[nH]cn1)NC(=O)CNC(=O)[C@@H](NC(=O)[C@H](C)NC(=O)[C@H](Cc1c[nH]c2ccccc12)NC(=O)[C@H](CCC(N)=O)NC(=O)[C@@H](Cc1ccccc1)NC(=O)COCCOCCNC(=O)CN1CCN(CC(=O)O)CCN(CC(=O)O)CCN(CC(=O)O)CC1)C(C)C)C(N)=O [^177Lu-DOTA-PEG2-RM26, metal not drawn]","Intact radiopeptide, 5 min pi (+ phosphoramidon)",[1],> 96%
same,"Intact radiopeptide, 5 min pi",[1],64.7 ± 4.6%
"CC(C)C[C@H](NC(=O)C[C@H](O)[C@H](CC(C)C)NC(=O)[C@H](Cc1c[nH]cn1)NC(=O)CNC(=O)[C@@H](NC(=O)[C@H](C)NC(=O)[C@H](Cc1c[nH]c2ccccc12)NC(=O)[C@H](CCC(N)=O)NC(=O)[C@@H](Cc1ccccc1)NC(=O)COCCOCCNC(=O)CCC(C(=O)O)N1CCN(CC(=O)O)CCN(CC(=O)O)CCN(CC(=O)O)CC1)C(C)C)C(N)=O (stereo partly drawn) [^177Lu-DOTAGA-PEG2-RM26, metal not drawn]","Intact radiopeptide, 5 min pi (+ phosphoramidon)",[1],> 98%
same,"Intact radiopeptide, 5 min pi",[1],70.7 ± 3.1%
same,Increase of pancreatic uptake with PA,"PC-3 xenografts [2]; 50 pmol, PA vs control",threefold
same,Increase of tumor uptake with PA,"PC-3 xenografts [2]; 50 pmol, PA vs control",1.6 fold
same,Amplification of tumor uptake with PA,PC-3 xenografts [2]; PA coinjection,60%
same,Decrease of tumor uptake,PC-3 xenografts [3],threefold
same,Decrease of tumor uptake,PC-3 xenografts [4],fourfold
same,Estimated absorbed dose to the kidneys,PC-3 xenografts [5],5 Gy
same,Estimated absorbed dose to the tumor,PC-3 xenografts [5],11 Gy
same,Median survival compared with controls,"PC-3 xenografts [6]; 6 cycles iv every second day, n=11-12",significant prolongation of median survival
same,Tumor growth,"PC-3 xenografts [6]; 6 cycles, 200 pmol/60 MBq, +PA",significant inhibition of tumor growth
"CC(C)C[C@H](NC(=O)C[C@H](O)[C@H](CC(C)C)NC(=O)[C@H](Cc1c[nH]cn1)NC(=O)CNC(=O)[C@@H](NC(=O)[C@H](C)NC(=O)[C@H](Cc1c[nH]c2ccccc12)NC(=O)[C@H](CCC(N)=O)NC(=O)[C@@H](Cc1ccccc1)NC(=O)COCCOCCNC(=O)CCC(C(=O)O)N1CCN(CC(=O)O)CCN(CC(=O)O)CC1)C(C)C)C(N)=O (stereo partly drawn) [^177Lu-NODAGA-PEG2-RM26, metal not drawn]","Intact radiopeptide, 5 min pi (+ phosphoramidon)",[1],> 96%
same,"Intact radiopeptide, 5 min pi",[1],64.0 ± 2.0%

# — article PMC6852655 (International Journal of Cancer, 2019)
